Assay results reported in ChEMBL document CHEMBL1122629, “Potent and selective antagonists of the antidiuretic responses to arginine-vasopressin based on modifications of [1-(beta-mercapto-beta,beta-pentamethylenepropionic acid),2-D-isoleucine,4- valine]arginine-vasopressin at position 4” (J Med Chem, 1984).

Key:
Rattus norvegicus [1] = species on record: Rattus norvegicus; test: Antidiuretic activity in rats and pA2 value is negative logarithm of effective dose (ED); assay type: functional, organism-based; conditions: Urine, read-out: pA2 (converted)
How it was run: (§1)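 Antidiuretic assay in rats under ethanol anaesthesia against the USP posterior pituitary reference standard. Standard given 20 min after antagonist, or 10 min for analogues lacking agonism. Each peptide given at a high and a low dose. ED is the dose (nmol/kg) that cuts the response to 2x units of agonist to the response to 1x unit given before antagonist. […] Means ± SE, n assays.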

Rattus norvegicus [2] = test: Evaluated in vivo for logarithm effective dose (ED); assay type: functional, organism-based
Rattus norvegicus [3] = species on record: Rattus norvegicus; test: Anti-oxytocic activity on isolated rat uterus in absence of Mg2+. pA2 value is negative logarithm of effective dose (ED); assay type: functional; conditions: read-out: pA2 (converted)
How it was run: (§2)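 Isolated rat uterus, with USP posterior pituitary reference standard as agonist. Antagonism expressed as pA2.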

Rattus norvegicus [4] = species on record: Rattus norvegicus; test: Anti-oxytocic activity on isolated rat uterus in presence of 0.5 mM of Mg2+. pA2 value is negative logarithm of effective dose (ED); assay type: functional; conditions: read-out: pA2 (converted); how it was run: as §2
[5] = Ratio of anti-vasopressor ED50 to antiantidiuretic ED50; assay type: functional, Urine
How it was run: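 Ratio of antivasopressor ED to antiantidiuretic ED. Each ED is the dose (nmol/kg) that lowers the response to 2x units of agonist to that of 1x unit before antagonist. Measured in rats: vasopressor assay in phenoxybenzamine-treated, urethane-anaesthetised animals; antidiuretic assay under ethanol anaesthesia.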

Rattus norvegicus [6] = test: In vivo antidiuretic activity in rat measured as dose that reduced the response seen with 2x units of agonist to equal the response seen with 1x unit of agonist administered before antagonist; assay type: functional, Urine; how it was run: as §1
Rattus norvegicus [7] = test: In vivo anti-vasopressor activity in phenoxybenzamine-treated rats under urethane anesthesia is measured as effective dose; assay type: functional
How it was run: (§3)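 Intravenous vasopressor assay in phenoxybenzamine-treated rats under urethane anaesthesia, agonist USP posterior pituitary reference standard. ED is the dose (nmol/kg) that reduces the response to 2x units of agonist to that of 1x unit given before antagonist. […] Means ± SE, number of assays given.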

Rattus norvegicus [8] = species on record: Rattus norvegicus; test: Anti-oxytocic activity in rat uterus pA2 value is negative logarithm of effective dose (ED); assay type: functional, organism-based; conditions: read-out: pA2 (converted)
Rattus norvegicus [9] = species on record: Rattus norvegicus; test: Anti-oxytocic activity in rat uterus and effective dose (ED) was reported.; assay type: functional
How it was run: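 Rat uterus in situ, with synthetic oxytocin as agonist. ED is the dose (nmol/kg) that lowers the response to 2x units of agonist to that of 1x unit given before antagonist.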

Rattus norvegicus [10] = test: Compound was evaluated in vivo for anti-vasopressor activity in rats and pA2 value is negative logarithm of effective dose (ED); assay type: functional, organism-based; conditions: read-out: pA2 (converted); how it was run: as §3

Row | Structure (SMILES) | Kb (Rattus norvegicus [1]) [nM] | in vivo pA2 effective dose (as concentration) (Rattus norvegicus [2]) [µM] | Kb (Rattus norvegicus [3]) [nM] | Kb (Rattus norvegicus [4]) [nM] | Ratio [5] | ED (Rattus norvegicus [6]) [nmol/kg] | ED (Rattus norvegicus [7]) [nmol/kg] | Kb (Rattus norvegicus [8]) [nM] | ED (Rattus norvegicus [9]) [nmol/kg] | Kb (Rattus norvegicus [10]) [nM]
1 | CC[C@@H](C)[C@H]1NC(=O)CC2(CCCCC2)SSC[C@@H](C(=O)N2CCC[C@H]2C(=O)N[C@@H](CCCN=C(N)N)C(=O)NCC(N)=O)NC(=O)[C@H](CC(N)=O)NC(=O)[C@H](CCCN)NC(=O)[C@H](Cc2ccccc2)NC1=O [listing 1 of 2 here] | 347 | 0.174 | 26.9 | 195 |  |  |  |  |  | 
2 | CC[C@@H](C)[C@H]1NC(=O)CC2(CCCCC2)SSC[C@@H](C(=O)N2CCC[C@H]2C(=O)N[C@@H](CCCN=C(N)N)C(=O)NCC(N)=O)NC(=O)[C@H](CC(N)=O)NC(=O)[C@H](CCCN)NC(=O)[C@H](Cc2ccccc2)NC1=O [listing 2 of 2 here] |  |  |  |  | 0.24 | 49 | 11.9 |  |  | 
3 | NC(=O)CNC(=O)[C@H](CCCN=C(N)N)NC(=O)[C@@H]1CCCN1C(=O)[C@@H]1CSSC2(CCCCC2)CC(=O)N[C@H](Cc2ccccc2)C(=O)N[C@@H](Cc2ccccc2)C(=O)N[C@@H](CO)C(=O)N[C@@H](CC(N)=O)C(=O)N1 [listing 1 of 2 here] | 46.8 | 0.0234 | 22.9 | 14.8 |  |  |  | 200 |  | 
4 | NC(=O)CNC(=O)[C@H](CCCN=C(N)N)NC(=O)[C@@H]1CCCN1C(=O)[C@@H]1CSSC2(CCCCC2)CC(=O)N[C@H](Cc2ccccc2)C(=O)N[C@@H](Cc2ccccc2)C(=O)N[C@@H](CO)C(=O)N[C@@H](CC(N)=O)C(=O)N1 [listing 2 of 2 here] |  |  |  |  | 0.41 | 3.9 | 1.6 |  | 13 | 
5 | CC[C@@H](C)[C@H]1NC(=O)CC2(CCCCC2)SSC[C@@H](C(=O)N2CCC[C@H]2C(=O)N[C@@H](CCCN=C(N)N)C(=O)NCC(N)=O)NC(=O)[C@H](CC(N)=O)NC(=O)[C@H](C)NC(=O)[C@H](Cc2ccccc2)NC1=O [listing 1 of 2 here] | 17.4 |  | 31.6 | 33.9 |  |  |  | 724 |  | 933
6 | CC[C@@H](C)[C@H]1NC(=O)CC2(CCCCC2)SSC[C@@H](C(=O)N2CCC[C@H]2C(=O)N[C@@H](CCCN=C(N)N)C(=O)NCC(N)=O)NC(=O)[C@H](CC(N)=O)NC(=O)[C@H](C)NC(=O)[C@H](Cc2ccccc2)NC1=O [listing 2 of 2 here] |  |  |  |  | 39 | 1.7 | 66 |  | 57 | 
7 | CCC[C@@H]1NC(=O)[C@H](Cc2ccccc2)NC(=O)[C@@H]([C@H](C)CC)NC(=O)CC2(CCCCC2)SSC[C@@H](C(=O)N2CCC[C@H]2C(=O)N[C@@H](CCCN=C(N)N)C(=O)NCC(N)=O)NC(=O)[C@H](CC(N)=O)NC1=O [listing 1 of 2 here] | 97.7 | 0.11 | 14.8 | 15.8 |  |  |  | 295 |  | 
8 | CCC[C@@H]1NC(=O)[C@H](Cc2ccccc2)NC(=O)[C@@H]([C@H](C)CC)NC(=O)CC2(CCCCC2)SSC[C@@H](C(=O)N2CCC[C@H]2C(=O)N[C@@H](CCCN=C(N)N)C(=O)NCC(N)=O)NC(=O)[C@H](CC(N)=O)NC1=O [listing 2 of 2 here] |  |  |  |  | 1.2 | 7 | 8.2 |  | 22 | 
9 | CC[C@@H]1NC(=O)[C@H](Cc2ccccc2)NC(=O)[C@@H]([C@H](C)CC)NC(=O)CC2(CCCCC2)SSC[C@@H](C(=O)N2CCC[C@H]2C(=O)N[C@@H](CCCN=C(N)N)C(=O)NCC(N)=O)NC(=O)[C@H](CC(N)=O)NC1=O |  |  |  |  | 29 | 0.41 | 12 |  | 19 | 
10 | CC[C@@H](C)[C@H]1NC(=O)CC2(CCCCC2)SSC[C@@H](C(=O)N2CCC[C@H]2C(=O)N[C@@H](CCCN=C(N)N)C(=O)NCC(N)=O)NC(=O)[C@H](CC(N)=O)NC(=O)[C@H](CC(N)=O)NC(=O)[C@H](Cc2ccccc2)NC1=O [listing 1 of 2 here] | 309 | 0.055 | 11.7 | 39.8 |  |  |  |  |  | 
11 | CC[C@@H](C)[C@H]1NC(=O)CC2(CCCCC2)SSC[C@@H](C(=O)N2CCC[C@H]2C(=O)N[C@@H](CCCN=C(N)N)C(=O)NCC(N)=O)NC(=O)[C@H](CC(N)=O)NC(=O)[C@H](CC(N)=O)NC(=O)[C@H](Cc2ccccc2)NC1=O [listing 2 of 2 here] |  |  |  |  | 0.16 | 25 | 3.9 |  |  | 
12 | CC[C@@H](C)[C@H]1NC(=O)CC2(CCCCC2)SSC[C@@H](C(=O)N2CCC[C@H]2C(=O)N[C@@H](CCCN=C(N)N)C(=O)NCC(N)=O)NC(=O)[C@H](CC(N)=O)NC(=O)[C@H]([C@@H](C)O)NC(=O)[C@H](Cc2ccccc2)NC1=O |  |  |  |  | 12 | 0.88 | 10.5 |  | 9.5 | 
